Test results published in ChEMBL document CHEMBL2321648, “Structure-based discovery of pyrazolobenzothiazine derivatives as inhibitors of hepatitis C virus replication” (J Med Chem, 2013).

Key:
[1] = Cytotoxicity against human HuH5.2 cells by MTS assay; assay type: cell-based, Huh-5-2
Hepatitis C virus [2] = test: Antiviral activity against Hepatitis C virus subtype 1b infected in human HuH5.2 cells assessed as inhibition of virus-induced cytopathic effect; assay type: functional, organism-based, Hepacivirus hominis; details: genotype 1b, Huh-5-2
In short: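 Eight-step 1:2 dilution series, 72 h at 37 °C. Cells lysed and luciferase luminescence read, expressed as % of untreated controls. EC50 taken from the dose-response curve, means ± SD of at least three independent experiments.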

Hepatitis C virus [3] = test: Inhibition of N-terminal His-tagged recombinant Hepatitis C virus subtype 1b NS5B Cdelta21 RNA dependent RNA polymerase expressed in Escherichia coli at 50 uM by liquid scintillation counting analysis
In short: (§1)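 N-His-tagged NS5BCΔ21 (NIH1b), purified from E. coli DH5α on Ni-NTA, 100 ng per reaction. Reaction stopped with cold TCA/pyrophosphate, products filter-precipitated and scintillation-counted. Compound tested at 50 µM, activity relative to DMSO control.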

[4] = Selectivity index, ratio of CC50 for human HuH5.2 cells to EC50 for Hepatitis C virus subtype 1b; assay type: toxicity; details: read-out: Ratio CC50/EC50
In short: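 Ratio of CC50 (MTS, 72 h) to EC50 (luciferase replicon read-out), both measured in parallel in Huh 5-2 replicon cells.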

Hepatitis C virus [5] = test: Binding affinity to Hepatitis C virus (isolate Con1) NS5B […] by surface plasmon resonance analysis; parameters: species or system Hepacivirus hominis
Hepatitis C virus [6] = test: Inhibition of N-terminal His-tagged recombinant Hepatitis C virus subtype 1b NS5B Cdelta21 RNA dependent RNA polymerase expressed in Escherichia coli by liquid scintillation counting analysis
In short: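 Dose-response with 8–12 concentrations, in duplicate in two independent experiments. IC50 obtained by nonlinear regression, means ± SD.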

Hepatitis C virus [7] = test: Inhibition of N-terminal His-tagged recombinant Hepatitis C virus subtype 1b N-terminal His-tagged expressed in Escherichia coli at 50 uM by liquid scintillation counting analysis relative to control; in short: as §1
Hepatitis C virus [8] = test: Inhibition of N-terminal His-tagged recombinant Hepatitis C virus subtype 1b N-terminal His-tagged expressed in Escherichia coli at non-toxic concentration by liquid scintillation counting analysis relative to control
In short: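 Recombinant NS5B genotype 1b (NIH1b) was His-tagged, C-terminally truncated by 21 residues, expressed in E. coli DH5α and purified on Ni-NTA. Products were TCA-precipitated on filters and counted by scintillation relative to the DMSO control. Compounds were screened at 50 µM.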

Hepatitis C virus [9] = test: Antiviral activity against Hepatitis C virus subtype 1b infected in human Huh-9-13 cells assessed as inhibition of virus-induced cytopathic effect; assay type: functional, organism-based, Hepacivirus hominis; details: genotype 1b

CS(=O)(=O)Nc1ccc(NC(=O)c2nn(-c3ccccc3)c3c2NS(=O)(=O)c2ccccc2-3)cc1
CC50 [1]: > 239 µM | EC50 (Hepatitis C virus [2]): 14 µM

CS(=O)(=O)Nc1ccc(NC(=O)c2nn(-c3cccc([N+](=O)[O-])c3)c3c2NS(=O)(=O)c2ccccc2-3)cc1
inhibition at 50 µM (Hepatitis C virus [3]): 33.7% | selectivity ratio [4]: ≥ 1 | CC50 [1]: > 220 µM | EC50 (Hepatitis C virus [2]): > 220 µM | EC90 (Hepatitis C virus [2]): > 220 µM | Kd (Hepatitis C virus [5]): 14 µM

CS(=O)(=O)Nc1ccc(NC(=O)c2nn(-c3ccccc3[N+](=O)[O-])c3c2NS(=O)(=O)c2ccccc2-3)cc1
CC50 [1]: > 220 µM | EC50 (Hepatitis C virus [2]): 17.8 µM

CS(=O)(=O)Nc1ccc(NC(=O)c2nn(-c3ccc([N+](=O)[O-])cc3)c3c2NS(=O)(=O)c2ccccc2-3)cc1
EC50 (Hepatitis C virus [2]): 7.9 µM | IC50 (Hepatitis C virus [6]): 7.7 µM

CN1c2c(C(=O)Nc3ccc(NS(C)(=O)=O)cc3)nn(-c3cccc(N)c3)c2-c2ccccc2S1(=O)=O
inhibition at 50 µM (Hepatitis C virus [3]): 45.8% | EC50 (Hepatitis C virus [2]): 9.2 µM | inhibition at 50 µM (Hepatitis C virus [7]): 45.8%

CN1c2c(C(=O)Nc3ccc(NS(C)(=O)=O)cc3)nn(-c3ccccc3N)c2-c2ccccc2S1(=O)=O
EC50 (Hepatitis C virus [2]): 26 µM

CN1c2c(C(=O)Nc3ccc(NS(C)(=O)=O)cc3)nn(-c3ccc(N)cc3)c2-c2ccccc2S1(=O)=O
EC50 (Hepatitis C virus [2]): 12 µM

CN1c2c(C(=O)Nc3ccc(N)cc3)nn(-c3cccc(F)c3)c2-c2ccccc2S1(=O)=O
inhibition at 50 µM (Hepatitis C virus [3]): 31.5% | EC50 (Hepatitis C virus [2]): 19 µM | inhibition at 50 µM (Hepatitis C virus [7]): 31.5%

CN1c2c(C(=O)Oc3ccc(NS(C)(=O)=O)cc3)nn(-c3cccc(F)c3)c2-c2ccccc2S1(=O)=O
inhibition at 50 µM (Hepatitis C virus [3]): 21.4% | EC50 (Hepatitis C virus [2]): 88 µM | inhibition at 50 µM (Hepatitis C virus [7]): 21%

COC(=O)c1nn(-c2cccc(F)c2)c2c1N(C)S(=O)(=O)c1ccccc1-2
inhibition at 50 µM (Hepatitis C virus [3]): 10.6% | EC50 (Hepatitis C virus [2]): 172 µM | inhibition at 50 µM (Hepatitis C virus [7]): 11% | inhibition (INH) (Hepatitis C virus [8]): 40%

CN1c2c(C(=O)Nc3ccc(NS(C)(=O)=O)cc3)nn(-c3cccc(F)c3)c2-c2ccccc2S1(=O)=O
EC50 (Hepatitis C virus [9]): 3.6 µM | EC50 (Hepatitis C virus [2]): 7.5 µM

CN1c2c(C(=O)Nc3ccc(NS(C)(=O)=O)cc3)nn(-c3ccccc3F)c2-c2ccccc2S1(=O)=O
EC50 (Hepatitis C virus [2]): 6.4 µM

CN1c2c(C(=O)Nc3ccc(NS(C)(=O)=O)cc3)nn(-c3ccc(F)cc3)c2-c2ccccc2S1(=O)=O
EC50 (Hepatitis C virus [2]): 23 µM
